# In ChEMBL document CHEMBL2163234, “Design and characterization of optimized adenosine A₂A/A₁ receptor antagonists for the treatment of Parkinson's disease” (J Med Chem, 2012):
# Active and inactive are the calls of the source. The rule behind the calls is not given here.
# How the values were obtained:
# Mus musculus [1] = experiment: Reversal of haloperidol-induced catalepsy in BALB/c mouse at 10 mg/kg, po measured 1 hr post dose; format: functional
# Outline: (§1)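 Fasted male Balb/c mice receive haloperidol 1 mg/kg sc in 0.3% tartaric acid/saline, then drug po in 0.5% methylcellulose 30 min later (0.1–10.0 mg/kg, or 10 mg/kg as % reversal). At 1 h post-dose, forepaws are placed on a bar 3.5 cm high and time in cataleptic position is recorded (max 60 s). Blinded; n = 8–12; mean ± SEM; Dunnett test.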
# Adenosine receptor A1 = molecular target: T1, Adenosine receptor A1 (Homo sapiens, UniProt P30542); experiment: Antagonist activity at human Adenosine receptor A1 assessed as inhibition of cAMP production; format: functional
# T1 sequence (P30542 whole entry): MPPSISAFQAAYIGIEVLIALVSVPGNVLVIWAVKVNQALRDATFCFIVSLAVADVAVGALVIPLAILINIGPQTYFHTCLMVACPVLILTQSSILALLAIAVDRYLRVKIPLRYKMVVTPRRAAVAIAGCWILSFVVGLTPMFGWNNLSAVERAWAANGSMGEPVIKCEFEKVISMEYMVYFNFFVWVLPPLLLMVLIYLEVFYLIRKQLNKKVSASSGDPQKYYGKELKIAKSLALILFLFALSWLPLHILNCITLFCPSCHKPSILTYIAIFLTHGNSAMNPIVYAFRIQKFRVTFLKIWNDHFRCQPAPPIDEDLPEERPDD
# Adenosine receptor A2a = Adenosine receptor A2a (Homo sapiens, UniProt P29274); experiment: Antagonist activity at human Adenosine receptor A2a assessed as inhibition of cAMP production; format: functional
# Chain of Adenosine receptor A2a (P29274 whole entry): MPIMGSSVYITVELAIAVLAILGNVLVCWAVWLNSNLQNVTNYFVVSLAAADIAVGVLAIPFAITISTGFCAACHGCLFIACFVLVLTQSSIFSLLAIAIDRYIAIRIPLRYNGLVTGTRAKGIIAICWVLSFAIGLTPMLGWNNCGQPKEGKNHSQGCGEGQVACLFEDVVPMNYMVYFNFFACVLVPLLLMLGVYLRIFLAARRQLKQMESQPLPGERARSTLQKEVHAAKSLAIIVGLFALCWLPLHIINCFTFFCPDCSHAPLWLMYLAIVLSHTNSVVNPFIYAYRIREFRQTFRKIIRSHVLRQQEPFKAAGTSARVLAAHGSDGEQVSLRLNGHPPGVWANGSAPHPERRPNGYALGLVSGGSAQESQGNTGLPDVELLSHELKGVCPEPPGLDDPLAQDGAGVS
# Mus musculus [2] = experiment: Reversal of haloperidol-induced catalepsy in po dosed BALB/c mouse measured 1 hr post dose; format: functional; details: for minimal effective dose: read-out: MED; outline: as §1
# Mus musculus [3] = experiment: Reversal of haloperidol-induced catalepsy in BALB/c mouse assessed as time duration of anticataleptic activity mouse at 10 mg/kg, po; format: functional
# Outline: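 Duration study: fasted male Balb/c mice are dosed with haloperidol 1 mg/kg sc, then drug 10 mg/kg po in 0.5% methylcellulose. Bar-test catalepsy time (max 60 s) is measured repeatedly at 30 min and at 1, 2 and 4 h after dosing. n = 8 per group; mean ± SEM; Dunnett test.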
# [4] = Volume of distribution at steady state in Sprague-Dawley rat at 2 mg/kg, iv administered as single dose; format: ADME, organism-based; design: dose 2 mg/kg, route intravenous; details: in vivo, read-out: Vdss
# Outline: (§2)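 Fasted animals (male Sprague-Dawley rats, male Balb/c mice, male and female cynomolgus monkeys) received a single iv dose or oral 10 mg/kg in 0.5% methylcellulose. Blood came from 3–4 animals per time point by orbital sinus (rats) or cardiac puncture (mice), or serially by venipuncture (monkeys). Plasma was acetonitrile-precipitated and analysed by LC-MS/MS (LOQ 0.7–2 ng/mL), with noncompartmental analysis.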
# [5] = Cmax in BALB/c mouse plasma at 10 mg/kg, po administered as single dose; format: ADME, organism-based; design: dose 10 mg/kg, route oral; outline: as §2
# Mus musculus [6] = experiment: Antiparkinsonian activity in CF-1 mouse assessed as reversal of reserpine-induced akinesia administered orally 18 hrs before reserpine challenge and measured 60 mins post dose by spontaneous locomotor activity assay; details: CF-1, po, read-out: MED
# [7] = Clearance in Sprague-Dawley rat at 2 mg/kg, iv and 10 mg/kg, po administered as single dose; format: ADME, organism-based; details: in vivo; outline: as §2
# [8] = Cmax in cynomolgus monkey plasma at 10 mg/kg, po administered as single dose; format: ADME, organism-based, Macaca fascicularis; design: dose 10 mg/kg, route oral; outline: as §2
# [9] = Cmax in Sprague-Dawley rat plasma at 10 mg/kg, po administered as single dose; format: ADME, organism-based; design: dose 10 mg/kg, route oral; outline: as §2
# [10] = Volume of distribution at steady state in cynomolgus monkey at 2 mg/kg, iv administered as single dose; format: ADME, organism-based, Macaca fascicularis; design: dose 2 mg/kg, route intravenous; details: in vivo, read-out: Vdss; outline: as §2
# [11] = Terminal half life in cynomolgus monkey at 10 mg/kg, po administered as single dose; format: ADME, organism-based, Macaca fascicularis; design: dose 10 mg/kg, route oral; details: in vivo, read-out: beta t1/2 (converted); outline: as §2
# Rattus norvegicus [12] = experiment: Antiparkinsonian activity in Wistar rat assessed as reversal of reserpine-induced akinesia administered orally 18 hrs before reserpine challenge and measured 60 mins post dose by spontaneous locomotor activity assay; details: for minimal effective dose: po, read-out: MED
# [13] = Oral bioavailability in Sprague-Dawley rat at 10 mg/kg administered as single dose; format: ADME, organism-based; details: in vivo; outline: as §2
# [14] = Oral bioavailability in cynomolgus monkey at 10 mg/kg administered as single dose; format: ADME, organism-based, Macaca fascicularis; details: in vivo; outline: as §2
# Rattus norvegicus [15] = experiment: Antiparkinsonian activity in Sprague-Dawley rat 6-OHDA lesion model assessed as potentiation of 10 mg/kg, po L-DOPA-induced increase in number of contralateral rotations dosed orally 6 weeks post OHDA-challenge; format: functional; details: 1008 h, read-out: MED
# Outline: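 Rats lesioned unilaterally in the medial forebrain bundle with 6-OHDA 12 μg were selected by apomorphine rotation (≥125 turns/h). Each rat serves as its own control, with randomized session days. Drug 0.1–10.0 mg/kg po (20% HPβCD) is given and followed 60 min later by L-DOPA 10 mg/kg po plus carbidopa, with rotations recorded over 120 min. Total contralateral turns reported; n = 16; Tukey test.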
# [16] = Volume of distribution at steady state in BALB/c mouse at 2 mg/kg, iv administered as single dose; format: ADME, organism-based; design: dose 2 mg/kg, route intravenous; details: in vivo, read-out: Vdss; outline: as §2
# Rattus norvegicus [17] = experiment: Reversal of haloperidol-induced catalepsy in po dosed Sprague-Dawley rat dosed 60 mins before haloperidol challenge and measured 1 hr post dose; format: functional; details: for minimal effective dose: read-out: MED
# [18] = Cmax in Sprague-Dawley rat brain at 2 mg/kg, iv and 10 mg/kg, po administered as single dose; format: ADME, organism-based
# Outline: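 Tissue distribution: fasted male Sprague-Dawley rats get 10 mg/kg po in 0.5% methylcellulose. Four rats per time point are euthanized, and brain is weighed, homogenized in methanol, evaporated and reconstituted. Blood and plasma are acetonitrile-treated. Drug levels are measured by LC-MS/MS.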
# [19] = Clearance in BALB/c mouse at 2 mg/kg, iv and 10 mg/kg, po administered as single dose; format: ADME, organism-based; details: in vivo; outline: as §2
# [20] = Oral bioavailability in BALB/c mouse at 10 mg/kg administered as single dose; format: ADME, organism-based; details: in vivo; outline: as §2
# [21] = Terminal half life in Sprague-Dawley rat at 10 mg/kg, po administered as single dose; format: ADME, organism-based; design: dose 10 mg/kg, route oral; details: in vivo, read-out: beta t1/2 (converted); outline: as §2
# [22] = Clearance in cynomolgus monkey at 2 mg/kg, iv and 10 mg/kg, po administered as single dose; format: ADME, organism-based, Macaca fascicularis; details: in vivo; outline: as §2
# Rattus norvegicus [23] = experiment: Antiparkinsonian activity in Sprague-Dawley rat 6-OHDA lesion model assessed as increase in number of contralateral rotations dosed orally 6 weeks post OHDA-challenge; format: functional, organism-based
# Outline: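 Rats receive 6-OHDA 12 μg unilaterally into the medial forebrain bundle. Inclusion required ≥125 contralateral rotations in 1 h after apomorphine 0.05 mg/kg sc. Design is within-subject, with drug 0.1–10.0 mg/kg po in 20% HPβCD after 30 min acclimation. Contralateral 360° turns are counted by a tethered optical sensor for 60 min. Mean ± SEM, n = 16, Tukey test.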
# [24] = Half life in BALB/c mouse at 10 mg/kg, po administered as single dose; format: ADME, organism-based; design: dose 10 mg/kg, route oral; details: in vivo; outline: as §2
# Rattus norvegicus [25] = experiment: Reversal of haloperidol-induced catalepsy in Sprague-Dawley rat assessed as time duration of anticataleptic activity at 1 mg/kg, po dosed 60 mins before haloperidol challenge and measured post dose
# [26] = Clearance in cynomolgus monkey at 1 mg/kg, iv and 10 mg/kg, po administered as single dose; format: ADME, organism-based, Macaca fascicularis; details: in vivo; outline: as §2
# Rattus norvegicus [27] = experiment: Reversal of haloperidol-induced catalepsy in Sprague-Dawley rat at 10 mg/kg, po dosed 60 mins before haloperidol challenge and measured 1 to 4 hrs post dose; format: functional, organism-based; design: dose 10 mg/kg
# [28] = Volume of distribution at steady state in cynomolgus monkey at 1 mg/kg, iv administered as single dose; format: ADME, organism-based, Macaca fascicularis; design: dose 1 mg/kg, route intravenous; details: in vivo, read-out: Vdss; outline: as §2
smiles,measurement,setting,value
Nc1nc(-c2ccccc2)c2c(n1)-c1cc(C(=O)c3cccnc3)ccc1C2=O,Activity,Mus musculus [1],<50%
same,Ki,Adenosine receptor A1,1.8 nM
same,Ki,Adenosine receptor A2a,0.5 nM
Nc1nc(-c2ccccc2)c2c(n1)-c1cc(Cc3ccncc3F)ccc1C2=O,Activity,Mus musculus [1],100%
same,Ki,Adenosine receptor A1,2.5 nM
same,Ki,Adenosine receptor A2a,0.7 nM
Nc1nc(-c2ccccc2)c2c(n1)-c1cc(C(F)(F)c3cccnc3)ccc1C2=O,Activity,Mus musculus [1],<50%
same,Ki,Adenosine receptor A1,29.3 nM
same,Ki,Adenosine receptor A2a,1.6 nM
Nc1nc(-c2ccccc2)c2c(n1)-c1cc(Cc3cccnc3)ccc1C2=O,ED50,Mus musculus [2],< 1 mg/kg
same,Ki,Adenosine receptor A1,2.4 nM
same,Time,Mus musculus [3],4 h
same,Ki,Adenosine receptor A2a,0.3 nM
Nc1nc(-c2ccccc2)c2c(n1)-c1cc(Cc3cncc(F)c3)ccc1C2=O,Activity,Mus musculus [1],100%
same,Ki,Adenosine receptor A1,6 nM
same,Ki,Adenosine receptor A2a,1.3 nM
CN1CCN(C(=O)c2ccc3c(c2)-c2nc(N)nc(-c4ccccc4)c2C3=O)CC1,Vd,[4],6 L/kg
same,Cmax,[5],1700 nM
same,minimal effective dose,Mus musculus [6],1 mg/kg
same,clearance,[7],52 mL/min/kg
same,ED50,Mus musculus [2],0.4 mg/kg
same,minimal effective dose,Mus musculus [2],1 mg/kg
same,Cmax,[8],1460 nM
same,Cmax,[9],968 nM
same,Vd,[10],4 L/kg
same,half-life,[11],4.3 h
same,Activity,Rattus norvegicus [12],Dose-dependent effect
same,minimal effective dose,Rattus norvegicus [12],1 mg/kg
same,Time,Mus musculus [3],4 h
same,bioavailability,[13],45%
same,bioavailability,[14],47%
same,minimal effective dose,Rattus norvegicus [15],1 mg/kg
same,Vd,[16],11 L/kg
same,Activity,Rattus norvegicus [17],Dose-dependent effect
same,ED50,Rattus norvegicus [17],0.6 mg/kg
same,minimal effective dose,Rattus norvegicus [17],1 mg/kg
same,Cmax,[18],459 nM
same,clearance,[19],37 mL/min/kg
same,bioavailability,[20],41%
same,half-life,[21],3.6 h
same,clearance,[22],15 mL/min/kg
same,Activity,Rattus norvegicus [23],Dose-dependent effect
same,half-life,[24],3.8 h
Nc1nc(-c2ccccc2)c2c(n1)-c1cc(OCCN3CCOCC3)ccc1C2=O,Vd,[4],1 L/kg
same,Cmax,[5],1080 nM
same,minimal effective dose,Mus musculus [6],1 mg/kg
same,clearance,[7],19 mL/min/kg
same,ED50,Mus musculus [2],< 0.1 mg/kg
same,minimal effective dose,Mus musculus [2],0.1 mg/kg
same,Cmax,[8],2770 nM
same,Time,Rattus norvegicus [25],4 h
same,Cmax,[9],1650 nM
same,Vd,[10],2 L/kg
same,half-life,[11],5.5 h
same,Activity,Rattus norvegicus [12],Dose-dependent effect
same,minimal effective dose,Rattus norvegicus [12],1 mg/kg
same,Time,Mus musculus [3],4 h
same,bioavailability,[13],18%
same,bioavailability,[14],55%
same,minimal effective dose,Rattus norvegicus [15],1 mg/kg
same,Vd,[16],5 L/kg
same,Activity,Rattus norvegicus [17],Dose-dependent effect
same,ED50,Rattus norvegicus [17],0.3 mg/kg
same,minimal effective dose,Rattus norvegicus [17],1 mg/kg
same,Cmax,[18],4160 nM
same,clearance,[19],97 mL/min/kg
same,bioavailability,[20],61%
same,half-life,[21],1.2 h
same,clearance,[22],7 mL/min/kg
same,Activity,Rattus norvegicus [23],Dose-dependent effect
same,half-life,[24],1.1 h
Nc1nc(-c2ccccc2)c2c(n1)-c1cc(CN3CCCC3)ccc1C2=O,Vd,[4],7 L/kg
same,clearance,[26],56 mL/min/kg
same,clearance,[7],85 mL/min/kg
same,Activity,Rattus norvegicus [27],Active
same,ED50,Mus musculus [2],0.2 mg/kg
same,Vd,[28],7 L/kg
same,Vd,[16],13 L/kg
same,clearance,[19],440 mL/min/kg
N#Cc1cncc(Cc2ccc3c(c2)-c2nc(N)nc(-c4ccccc4)c2C3=O)c1,Activity,Mus musculus [1],100%
same,Ki,Adenosine receptor A1,5.2 nM
same,Time,Mus musculus [3],2 h
same,Ki,Adenosine receptor A2a,1.4 nM
CC1CC[C@@H](C)N1Cc1ccc2c(c1)-c1nc(N)nc(-c3ccccc3)c1C2=O (mixture of isomers),ED50,Mus musculus [2],3.2 mg/kg
same,Ki,Adenosine receptor A1,37.3 nM
same,Ki,Adenosine receptor A2a,13.1 nM
Nc1nc(-c2ccccc2)c2c(n1)-c1cc(Cc3cnccc3Cl)ccc1C2=O,Activity,Mus musculus [1],100%
same,Ki,Adenosine receptor A1,0.5 nM
same,Ki,Adenosine receptor A2a,0.1 nM
Nc1nc(-c2ccccc2)c2c(n1)-c1cc(CN3C4CCC3CC4)ccc1C2=O,ED50,Mus musculus [2],1 mg/kg
same,Ki,Adenosine receptor A1,223 nM
same,Ki,Adenosine receptor A2a,3.1 nM
